Our source for the inhibition, Ratio IC50 and IC50 values is ChEMBL document CHEMBL2311453, “Tetrahydropyrroloquinolinone type dual inhibitors of aromatase/aldosterone synthase as a novel strategy for breast cancer patients with elevated cardiovascular risks” (J Med Chem, 2013).

pIC50: −log10 of the molar value.

The target of one data set is T1, CYP17 (Homo sapiens, UniProt P05093).
T1 sequence (P05093 whole entry): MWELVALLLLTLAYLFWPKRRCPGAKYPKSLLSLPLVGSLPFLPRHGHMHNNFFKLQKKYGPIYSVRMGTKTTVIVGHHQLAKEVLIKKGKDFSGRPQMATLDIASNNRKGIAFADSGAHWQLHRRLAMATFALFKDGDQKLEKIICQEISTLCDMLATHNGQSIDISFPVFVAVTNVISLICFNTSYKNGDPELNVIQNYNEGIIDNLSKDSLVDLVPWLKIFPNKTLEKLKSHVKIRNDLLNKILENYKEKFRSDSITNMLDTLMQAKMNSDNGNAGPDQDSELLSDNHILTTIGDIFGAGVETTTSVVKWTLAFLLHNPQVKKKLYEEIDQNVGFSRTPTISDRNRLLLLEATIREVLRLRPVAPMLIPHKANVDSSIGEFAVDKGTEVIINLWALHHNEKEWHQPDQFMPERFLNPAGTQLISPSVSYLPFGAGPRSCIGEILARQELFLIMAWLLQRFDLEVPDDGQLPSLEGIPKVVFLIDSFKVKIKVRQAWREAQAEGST
Nature of the data set: Inhibition of human CYP17 expressed in Escherichia coli using progesterone as substrate at 2 uM. The conditions noted are these: probe progesterone. Put shortly:
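Enzyme source was the 90000g sediment of E. coli coexpressing human CYP17 and cytochrome P450 reductase. Progesterone substrate at 25 μM, NADPH cofactor, inhibitor at 2 μM. Percent inhibition is the mean of at least two experiments (SD under 10%).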

For another data set, the system named is V79MZh. Nature of the data set: Selectivity factor, ratio of IC50 for human CYP11B1 to IC50 for human CYP11B2 expressed in hamster V79MZh cells. The data set is classed as cell-based. Put shortly: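 SF calculated as IC50(CYP11B1)/IC50(CYP11B2). Both IC50s come from V79MZh hamster fibroblasts expressing the human enzyme, with [1,2-³H]-11-deoxycorticosterone at 100 nM as substrate.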

The target of the next data set is T2, CYP11B2 (Homo sapiens, UniProt P19099).
T2 sequence (P19099 whole entry): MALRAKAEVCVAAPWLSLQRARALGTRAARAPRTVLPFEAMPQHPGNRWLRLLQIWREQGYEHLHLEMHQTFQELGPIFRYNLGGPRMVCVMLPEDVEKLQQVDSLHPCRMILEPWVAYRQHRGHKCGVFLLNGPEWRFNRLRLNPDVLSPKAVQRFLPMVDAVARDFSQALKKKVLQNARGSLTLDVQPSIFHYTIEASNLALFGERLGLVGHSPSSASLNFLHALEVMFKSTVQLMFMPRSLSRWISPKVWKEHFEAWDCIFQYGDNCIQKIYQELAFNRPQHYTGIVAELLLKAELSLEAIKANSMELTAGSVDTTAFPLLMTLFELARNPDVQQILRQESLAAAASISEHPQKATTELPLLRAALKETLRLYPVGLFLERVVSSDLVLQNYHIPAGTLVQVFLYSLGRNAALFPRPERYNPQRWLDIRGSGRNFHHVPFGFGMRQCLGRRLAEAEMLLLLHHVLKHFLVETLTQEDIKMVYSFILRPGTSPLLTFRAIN
As to the kind of experiment: (§1) Inhibition of human CYP11B2 expressed in hamster V79MZh cells using [1,2-3H]-11-deoxy-corticosterone as substrate. The conditions noted are these: human, hamster V79MZh cells expressing human CYP11B2, probe [1,2-3H]-11-deoxy-corticosterone. The data set is classed as cell-based. In outline:
(§2)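 V79MZh hamster fibroblasts stably expressing human CYP11B1 or CYP11B2, incubated with [1,2-³H]-11-deoxycorticosterone (100 nM) and inhibitor at varying concentrations. IC50 taken as mean of at least three experiments (relative SD under 25%).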

For another data set, the target named is T3, CYP11B1 (Homo sapiens, UniProt P15538).
T3 sequence (P15538 whole entry): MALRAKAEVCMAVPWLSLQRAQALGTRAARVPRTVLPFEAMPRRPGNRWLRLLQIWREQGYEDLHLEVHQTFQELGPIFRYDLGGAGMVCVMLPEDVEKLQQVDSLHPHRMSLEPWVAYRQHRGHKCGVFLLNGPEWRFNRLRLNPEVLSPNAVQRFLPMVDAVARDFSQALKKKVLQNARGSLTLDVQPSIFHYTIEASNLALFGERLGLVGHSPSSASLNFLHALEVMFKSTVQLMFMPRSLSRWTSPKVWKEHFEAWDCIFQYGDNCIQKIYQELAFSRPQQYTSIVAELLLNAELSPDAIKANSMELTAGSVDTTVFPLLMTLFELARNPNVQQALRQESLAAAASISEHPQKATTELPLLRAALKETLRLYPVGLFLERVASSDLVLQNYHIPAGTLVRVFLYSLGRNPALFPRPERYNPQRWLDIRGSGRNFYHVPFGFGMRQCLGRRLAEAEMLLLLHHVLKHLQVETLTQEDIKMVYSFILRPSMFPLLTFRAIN
As to the kind of experiment: (§3) Inhibition of human CYP11B1 expressed in hamster V79MZh cells using [1,2-3H]-11-deoxy-corticosterone as substrate. The conditions noted are these: human, hamster V79MZh cells expressing human CYP11B1, probe [1,2-3H]-11-deoxy-corticosterone. The data set is classed as cell-based. Put shortly: as §2

Another data set deals with T4, CYP19 (aromatase) (Homo sapiens, UniProt P11511).
T4 sequence (P11511 whole entry): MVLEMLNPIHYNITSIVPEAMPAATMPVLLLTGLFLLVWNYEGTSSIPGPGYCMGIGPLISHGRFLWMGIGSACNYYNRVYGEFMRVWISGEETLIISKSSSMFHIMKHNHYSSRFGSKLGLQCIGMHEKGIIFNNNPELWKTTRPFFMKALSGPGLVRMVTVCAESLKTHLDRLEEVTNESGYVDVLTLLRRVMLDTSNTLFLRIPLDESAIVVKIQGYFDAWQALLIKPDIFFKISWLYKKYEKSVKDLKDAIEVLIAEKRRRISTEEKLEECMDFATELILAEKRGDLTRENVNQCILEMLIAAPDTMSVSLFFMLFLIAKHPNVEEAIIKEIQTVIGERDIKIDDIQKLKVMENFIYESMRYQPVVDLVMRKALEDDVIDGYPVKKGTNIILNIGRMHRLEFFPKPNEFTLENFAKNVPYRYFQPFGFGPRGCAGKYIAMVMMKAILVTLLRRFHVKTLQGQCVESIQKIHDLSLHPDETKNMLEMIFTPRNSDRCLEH
Nature of the data set: Inhibition of human CYP19 using [1beta-3H]androstenedione as substrate at 500 nM by 3H2O method. The conditions noted are these: probe [1beta-3H]androstenedione. Put shortly:
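Human placental microsomes as CYP19 source. [1β-³H]androstenedione substrate at 500 nM, activity read by ³H₂O release. IC50 is the mean of at least three experiments (relative SD under 25%).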

Data set [1] addresses T5, Cytochrome P450 11B2, mitochondrial (Homo sapiens, UniProt P19099).
T5 sequence (P19099 whole entry): T2 sequence (P19099 whole entry)
Described as §1. The data set is classed as cell-based. In outline:
as §2

For data set [2], the target named is T6, Cytochrome P450 11B1, mitochondrial (Homo sapiens, UniProt P15538).
T6 sequence (P15538 whole entry): T3 sequence (P15538 whole entry)
The description is as §3. It counts as cell-based. In outline: as §2

Another data set addresses T7, Aromatase (Homo sapiens, UniProt P11511).
T7 sequence (P11511 whole entry): T4 sequence (P11511 whole entry)
As to the kind of experiment: Inhibition of human CYP19 using [1beta-3H]androstenedione as substrate by 3H2O method.

On to `O=C1CCc2cc(C(C3CC3)n3ccnc3)cc3c2N1CC3` (stereo not drawn), for which, at CYP17, the inhibition at 2 µM is 41%. Moreover, the Ratio IC50 in the data set with V79MZh came out at 0.1. The pIC50 on CYP11B2 is 7.62; against CYP11B1, 8.66.

`O=C1CCc2cc(-c3cccnc3)cc3c2N1CC3` yielded an inhibition at 500 nM at CYP19 (aromatase) of 18%. Moreover, the Ratio IC50 in the data set with V79MZh amounted to 650. For the same compound, the values for the pIC50 in data set [1] and in data set [2] were 8.96 and 6.15, respectively.

`O=C1CCc2cc(C(c3ccncc3)c3ccc(Cl)cc3)cc3c2N1CC3` (stereo not drawn): testing at 2 µM on CYP17 gave an inhibition of 60%. In the data set with V79MZh, the Ratio IC50 came out at 2.9. Further, the pIC50 in data set [1] is 7.49; in data set [2], 7.04; against Aromatase, 7.26.

As to `Cc1cccc(C(c2ccncc2)c2cc3c4c(c2)CCN4C(=O)CC3)c1` (stereo not drawn), the inhibition at 2 µM on CYP17 was 46%. In the data set on V79MZh, the Ratio IC50 was found to be 33. The negative logarithm of the IC50 (pIC50) in data set [1] was 7.39; in data set [2], 5.87; against Aromatase, 7.49.

The compound `O=C1CCc2cc(Cc3cccnc3)cc3c2N1CC3` gave an inhibition at 2 µM against CYP17 below 3%. Also, the Ratio IC50 in the data set on V79MZh was 0.2. Further, the pIC50 was 7.13 in data set [1], 7.80 in data set [2] and 5.48 at Aromatase.

On CYP17, `O=C1CCc2cc(C(O)c3ccncc3)cc3c2N1CC3` (stereo not drawn) had an inhibition at 2 µM below 3%. Moreover, the Ratio IC50 with V79MZh is 0.6. The negative-log IC50 (pIC50) in data set [1] was 6.25; in data set [2], 6.46; at Aromatase, below 5.30.

The compound `O=C1CCc2cc(C(c3ccncc3)c3cccc(Cl)c3)cc3c2N1CC3` (stereo not drawn) returned an inhibition at 2 µM against CYP17 of 58%. Also, in the data set with V79MZh, the Ratio IC50 amounted to 13. Also, the values for the negative-log IC50 (pIC50) (in data set [1]; in data set [2]; against Aromatase) were 7.29, 6.19 and 7.72, respectively.
